Measurements as given in ChEMBL document CHEMBL3351944 (J Nat Prod, 2014).

Target: T1, Kappa-type opioid receptor (Homo sapiens, UniProt P41145)
Test: Agonist activity at human kappa opioid receptor expressed CHO cells co-expressing Galphaq16 assessed as calcium mobilization by fluorescence assay relative to (-)-U69593
Type: functional, cell-based
Conditions: not given
Method in brief: (§1)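 CHO cells stably expressing KOP and Gαq16, grown overnight at 37 °C. Loaded with Calcium 5 dye in HBSS with 20 mM HEPES, 0.25% BSA, 1% DMSO, […], 1 h at 37 °C. Compounds added as 10× dilutions, top 10 μM. Fluorescence change over baseline recorded for 60 s. 10-point curves in duplicate, n = 2. Nonlinear regression gave EC50 and Emax.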

T1 sequence (P41145 whole entry): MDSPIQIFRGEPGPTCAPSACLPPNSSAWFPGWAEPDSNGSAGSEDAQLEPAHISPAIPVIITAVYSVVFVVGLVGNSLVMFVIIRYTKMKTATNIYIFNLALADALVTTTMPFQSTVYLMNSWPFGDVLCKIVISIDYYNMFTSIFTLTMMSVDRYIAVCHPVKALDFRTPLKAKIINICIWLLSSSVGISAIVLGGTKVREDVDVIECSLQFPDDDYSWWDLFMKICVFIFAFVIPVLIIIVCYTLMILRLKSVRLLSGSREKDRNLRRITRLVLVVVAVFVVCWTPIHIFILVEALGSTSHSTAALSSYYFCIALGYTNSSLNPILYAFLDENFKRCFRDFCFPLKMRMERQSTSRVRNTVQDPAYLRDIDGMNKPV

Molecule `COC(=O)[C@@H]1C[C@H](OC(C)=O)C(=O)[C@H]2[C@@]1(C)CC[C@H]1C(=O)O[C@H](CC3=CC(=O)C=CC3=O)C[C@]21C` has an Emax of 27%.

Test system: MDCK
Test: Apparent permeability from basolateral side to apical in verapamil pretreated MDCK cells expressing MDR1 at 10 uM after 60 mins by LC/MS analysis
Type: ADME, cell-based, Canis lupus familiaris
Conditions: dog, 1 h

Compared with `COC(=O)[C@@H]1C[C@H](OC(C)=O)C(=O)[C@H]2[C@@]1(C)CC[C@H]1C(=O)O[C@H](CC3=CC(=O)C(OC)=CC3=O)C[C@]21C`, `COC(=O)[C@@H]1C[C@H](OC(C)=O)C(=O)[C@H]2[C@@]1(C)CC[C@H]1C(=O)O[C@H](CC3=CC(=O)C(OC)=C(OC)C3=O)C[C@]21C` is higher in permeability: 38.4% for the first, 47.2% for the second.

First: Cn1c(=O)c2c(ncn2C)n(C)c1=O [CAFFEINE]
Second: COC(=O)[C@@H]1C[C@H](OC(C)=O)C(=O)[C@H]2[C@@]1(C)CC[C@H]1C(=O)O[C@H](c3ccoc3)C[C@]21C [SALVINORIN A]
The permeability of the first is higher: 73% for the first, 54.2% for the second.

`COc1cc2nc(N3CCN(C(=O)c4ccco4)CC3)nc(N)c2cc1OC` [PRAZOSIN] was tested, and the permeability was 35.5%.

Test system: MCF7
Test: Antiproliferative activity against human MCF7 cells assessed as growth inhibition after 72 hrs by MTS/PMS assay
Type: functional, cell-based
Conditions: MCF7, 72 h
Method in brief: (§2)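 MCF7 cells seeded at 2000/well and left to attach overnight. Six-point curves in duplicate over 100 nM–100 μM for test compounds and 1 nM–1 μM for geldanamycin, 1% DMSO final, 72 h at 37 °C. Growth read by MTS/PMS and normalized to 1% DMSO controls. At least two independent experiments; nonlinear regression gave IC50 and % inhibition.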

`COC(=O)[C@@H]1C[C@H](OC(C)=O)C(=O)[C@H]2[C@@]1(C)CC[C@H]1C(=O)O[C@H](CC3=CC(=O)C(OC)=CC3=O)C[C@]21C` and `COC(=O)[C@@H]1C[C@H](OC(C)=O)C(=O)[C@H]2[C@@]1(C)CC[C@H]1C(=O)O[C@H](CC3=CC(=O)C=CC3=O)C[C@]21C` are within 1.5-fold of each other in IC50: 5840 nM for the first, 6540 nM for the second.

Going from `COC(=O)[C@@H]1C[C@H](OC(C)=O)C(=O)[C@H]2[C@@]1(C)CC[C@H]1C(=O)O[C@H](c3ccoc3)C[C@]21C` [SALVINORIN A] to `COC(=O)[C@@H]1C[C@H](OC(C)=O)C(=O)[C@H]2[C@@]1(C)CC[C@H]1C(=O)O[C@H](CC3=CC(=O)C(OC)=C(OC)C3=O)C[C@]21C`, the IC50 falls from > 100000 nM to 2700 nM.

Compared with `O=C1C=CC(=O)C=C1` [BENZOQUINONE], `COC1=C2C[C@@H](C)C[C@H](OC)[C@H](O)[C@@H](C)/C=C(\C)[C@H](OC(N)=O)[C@@H](OC)/C=C\C=C(/C)C(=O)NC(=CC1=O)C2=O` [GELDANAMYCIN] is 64-fold lower in IC50: 2570 nM for the first, 40 nM for the second.

Target: T1, Kappa-type opioid receptor
Test: Agonist activity at human kappa opioid receptor expressed CHO cells co-expressing Galphaq16 assessed as calcium mobilization by fluorescence assay
Type: functional, cell-based
Conditions: not given
Method in brief: as §1

Compared with `COC(=O)[C@@H]1C[C@H](OC(C)=O)C(=O)[C@H]2[C@@]1(C)CC[C@H]1C(=O)O[C@H](CC3=CC(=O)C(OC)=CC3=O)C[C@]21C`, `COC(=O)[C@@H]1C[C@H](OC(C)=O)C(=O)[C@H]2[C@@]1(C)CC[C@H]1C(=O)O[C@H](CC3=CC(=O)C=CC3=O)C[C@]21C` is lower in EC50: > 10000 nM for the first, 2500 nM for the second.

In the case of `COC(=O)[C@@H]1C[C@H](OC(C)=O)C(=O)[C@H]2[C@@]1(C)CC[C@H]1C(=O)O[C@H](CC3=CC(=O)C(OC)=C(OC)C3=O)C[C@]21C`, the EC50 is reported as > 10000 nM.

Test system: MCF7
Test: Antiproliferative activity against human MCF7 cells assessed as growth inhibition after 72 hrs by MTS/PMS assay relative to DNSO-treated control
Type: functional
Conditions: not given
Method in brief: as §2

Going from `COC(=O)[C@@H]1C[C@H](OC(C)=O)C(=O)[C@H]2[C@@]1(C)CC[C@H]1C(=O)O[C@H](CC3=CC(=O)C(OC)=CC3=O)C[C@]21C` to `COC(=O)[C@@H]1C[C@H](OC(C)=O)C(=O)[C@H]2[C@@]1(C)CC[C@H]1C(=O)O[C@H](CC3=CC(=O)C=CC3=O)C[C@]21C`, the “inhibition (INH)” value falls from 83% to 77%.

Compared with `O=C1C=CC(=O)C=C1` [BENZOQUINONE], `COC1=C2C[C@@H](C)C[C@H](OC)[C@H](O)[C@@H](C)/C=C(\C)[C@H](OC(N)=O)[C@@H](OC)/C=C\C=C(/C)C(=O)NC(=CC1=O)C2=O` [GELDANAMYCIN] is lower in “inhibition (INH)” value: 85% for the first, 81% for the second.

In the case of `COC(=O)[C@@H]1C[C@H](OC(C)=O)C(=O)[C@H]2[C@@]1(C)CC[C@H]1C(=O)O[C@H](CC3=CC(=O)C(OC)=C(OC)C3=O)C[C@]21C`, the “inhibition (INH)” value is reported as 86%.

Test system: MDCK
Test: Apparent permeability from basolateral side to apical in MDCK cells expressing MDR1 at 10 uM after 60 mins by LC/MS analysis
Type: ADME, cell-based, Canis lupus familiaris
Conditions: dog, 1 h

Compared with `COC(=O)[C@@H]1C[C@H](OC(C)=O)C(=O)[C@H]2[C@@]1(C)CC[C@H]1C(=O)O[C@H](CC3=CC(=O)C(OC)=CC3=O)C[C@]21C`, `COC(=O)[C@@H]1C[C@H](OC(C)=O)C(=O)[C@H]2[C@@]1(C)CC[C@H]1C(=O)O[C@H](CC3=CC(=O)C(OC)=C(OC)C3=O)C[C@]21C` is lower in permeability: 9.7% for the first, 5% for the second.

First: Cn1c(=O)c2c(ncn2C)n(C)c1=O [CAFFEINE]
Second: COC(=O)[C@@H]1C[C@H](OC(C)=O)C(=O)[C@H]2[C@@]1(C)CC[C@H]1C(=O)O[C@H](c3ccoc3)C[C@]21C [SALVINORIN A]
The permeability of the first is higher: 85.9% for the first, 21.2% for the second.

With `COc1cc2nc(N3CCN(C(=O)c4ccco4)CC3)nc(N)c2cc1OC` [PRAZOSIN] the permeability was 6.7%.
